System: MS2 coat protein
Experiment: apparent Kd, MS2 coat protein; higher = weaker binding; RNA-MaP array; FMN 200 µM where present
Summary of the method: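 Green signal from SNAP-549-labelled MS2 coat protein was normalised to red-channel RNA signal and to the median Fmax of control clusters. The protein was titrated from 0.7 or 1.5 nM, doubling to 3 µM, without and then with constant ligand, over designs transcribed by stalled E. coli RNA polymerase on Illumina sequencing-chip clusters, in 100 mM Tris-HCl pH 7.5, 80 mM KCl, 4 mM MgCl2, BSA, DTT, yeast tRNA and Tween-20. The apparent Kd is the median of filtered per-cluster binding-curve fits.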

[1] = designed as: OFF switch for flavin mononucleotide, no ligand
[2] = ligand present: flavin mononucleotide, designed as: OFF switch for flavin mononucleotide
[3] = designed as: ON switch for flavin mononucleotide, no ligand
[4] = ligand present: flavin mononucleotide, designed as: ON switch for flavin mononucleotide

| Sequence | apparent Kd [1] [nM] | apparent Kd [2] [nM] | apparent Kd [3] [nM] | apparent Kd [4] [nM] |
| --- | --- | --- | --- | --- |
| UUAUUUAGGUAGGAUAUCGAUAUUAUUCCCUAUCGAGAAGGGUCUACAUGAGGAUCACCCAUGUUAGCAUGUUU | 22.3 | 22.2 | – | – |
| UUUUAACAUGAGGAUCACCCAUGUGAGGAUAUCGAAAUUUAUAUUAAUAUUAAUAAAUCGAGAAGGCACAUUUU | 117 | 127 | – | – |
| GGAUGACAAAGUCAUCCAAUACGAACAUGAGGAUCACCCAUGUAGGAUAUGCUUCUCAAAGAGAAGCAGAAGGACAUGUGUCUU | 28.7 | 158 | – | – |
| CGCGAACAUGAGGAUCACCCAUGUGAAAAACACAGAGGAUAUGUCGCAUGCGUGUAAAAGACAGAAGGCUGUCGCG | – | – | 45.5 | 21.9 |
| AAUAAACAUGAGGAUCACCCAUGUGAGGAUAUGGUAUUAUUUGGACAGUUAUGAUAUACCAGAAGGCACAAAUA | 28 | 46.8 | – | – |
| AAAAAGUCAGGAUAUAGCAAAGGUCACGAAAGUGACAAAGGCUAGAAGGGACAUGAGGAUCACCCAUGUAAAAA | 31 | 39.1 | – | – |
| UAUGGUUAAGUCAGGAUAUGCUCAUAGAGGUCUGUGCAGAAGGGACAUGAGGAUCACCCAUGUAUGGUAGUGUU | 194 | 240 | – | – |
| GUAGCACAUGAAAAUAUAACAUGAGGAUCACCCAUGUGUUAUGAGGAUAUGGAUGUGAAGUUAAUCCAGAAGGCAUUAUGCUAC | – | – | 21.5 | 11.7 |
| ACAUGAGGAUCACCCAUGUAAUGAUGGGUACUAUAUUAUUCGUAGGAUAUCGUUGUUAGUUUGUGCGAGAAGGACGAUUGCUUU | 871 | 1060 | – | – |
| AAUGUUGAUGUGAGGAUAUACAUAGUUUGACCGUAGUAGAAGGCACAUGAGGAUCACCCAUGUAGAUGUUUGGU | 12 | 24.2 | – | – |
| GUUGUAAUGUCAGGAUAUAUAAUAAGUCAUACAGUAGAAGGGAUAAUUAUACUCAUGUACAUGAGGAUCACCCAUGUUAAAUAG | – | – | 63.6 | 37.9 |
| UUUUUGUGAGGAUAUCAGUAGUAAAAUAAAUAAAUUACUACUGAGAAGGCACAUGAGGAUCACCCAUGUUCCUU | 14 | 30.3 | – | – |
| AUAGUGCCCGAGAAGGACGUACCACAUGUUGAUCACCGAUAUAAGGAACGUAGGAUAUUGGACAUGAGGAUCACCCAUGUGGAU | – | – | 87.5 | 162 |
| CAAUUUAUAACAGGAUAUACAAUACAAUGAUUAGUAGAAGGGUUUAAUACAUGAGGAUCACCCAUGUCAUGUGUCAUAAUAACC | 34.3 | 24.9 | – | – |
| CAGCUGAAUGUGAGGAUAUUACGAGCUGCGGCUCGUGAGAAGGCACAUGAGGAUCACCCAUGUCUCAACAGCUG | 37.2 | 741 | – | – |
| GCCGUCAACGUAGGAUAUCUUCAGCCACAGCACAUUGCUGUACAUGAGGAUCACCCAUGUCCUGGAGAGAAGGACGGACGGCAG | – | – | 108 | 19.6 |
| CAGGGUAGAGGAUAUACGUAGGUACAGAUCUGUGUGAUCCUACAUGAGGAUCACCCAUGUAGAAGGCUAGCCUG | 356 | 39.4 | – | – |
| AGCUAGUACCGAGGAUAUACGUACAUGAGGAUCACCCAUGUAUACAUGAAUUAAUGAGACUACAUGUAGAAGGCGGUACUAGCA | – | – | 51.4 | 14.2 |
| GCAAUCGCAUGAGGAUAUGCUCGAGUUUAGAGAGCAGAAGGCAUGUCAUAAGACAUGAGGAUCACCCAUGUAGUUAAAAUGGCA | – | – | 39.9 | 9.42 |
| GUUAUUAACAAGAAGGCAUACAUGAGGAUCACCCAUGUUCUACAUGGAUAAUGAGGAUAUUGCUAAUACAUGAGGAUCACCCAG | 72 | 66.9 | – | – |
| ACAUGAGGAUCACCCAUGUUCGUCGCGUUGUGUCGCGAGUCUGAGGAUAUCGAGGUGGGUUUUGUUGAGAAGGCGGGCCCGUGU | – | – | 129 | 151 |

| Sequence | apparent Kd [1] [nM] | apparent Kd [2] [nM] | apparent Kd [3] [nM] | apparent Kd [4] [nM] |
| --- | --- | --- | --- | --- |
| GCAGGCUUCGAGAAGGACAUGAGGAUCACCCAUGUGCGUGUGAAGCAGCCGUGAGGCUGCAUCAUGUAGGAUAUCGGAGUCUGU | 77.8 | 650 | – | – |
| GCUGACGAUGUAGGAUAUCUCGACGAUAAGUCGAGAGAAGGACAUGAGGAUCACCCAUGUCUCAAAACGUCAGCGAGGAAACUC | 16.4 | 17.4 | – | – |
| UUUCCACAUGAGGAUCACCCAUGUGAGGAUAUGGAGCGCGACCGCGCGGUCGCGUACACCAGAAGGCGCAUGAU | 31.9 | 91 | – | – |
| GGCUAGUCAGGAUAUACGAACAUGUCAAAAGACGUGAAGGGACAUGAGGAUCACCCAUGUAGAAGGGACUAGCC | 22.8 | 182 | – | – |
| GUUACACAUGAGGAUCACCCAUGUAAGGAUAUGCUGCGGUCGCGCUGACGUGACUGCAGCAGAAGGUACAAAUG | 77.4 | 92.1 | – | – |
| ACAUGAGGAUCACCCAUGUGAACAUAGGAUAUUGGUGAUCAGGCGUGUUAUACAGGAUAGGUCUGCGAGAAGGGUGUACGUUGC | – | – | 367 | 71.7 |
| UGUGUAACGGAGGAUAUAGGACUUCAACGAAGACUAGAAGGCCGAACAUGAGGAUCACCCAUGUGGUCCUCCGU | 11.9 | 14.9 | – | – |
| AUUUUGUCAGGAUAUGAGUAGUAGGACGAAAGUGUUAUUAUUUAGAAGGGACAUGAGGAUCACCCAUGUUCCUC | 12.7 | 16.2 | – | – |
| GGAGCACACAUUAACAUGAGGAUCACCCAUGUCACAAGACAUGAGGAUAUGGAUCCGAAAAGGAUCCAGAAGGCAUGGUGCUCC | – | – | 657 | 28 |
| AUAUUUAUUUAGAAGGACAUGAGGAUCACCCAUGUCGCUGGGCGCGGGAAACCGUGCGCGGCCAUGUAGGAUAUAGGUAGAUAU | 14.4 | 12.4 | – | – |
| ACAUGAUAUGUAGGAUAUCACUACUUGUGUUAUAAAAUUGUAAUUUAGGAUUGAGAAGGACAUUUACAUGAGGAUCACCCAUGU | 14.7 | 11.6 | – | – |
| AAACAUGUCCGAGGAUAUCUGGAAACAUUUUCAAGAGAAGGCGGACAUGAGGAUCACCCAUGUCUCUCCUCAUCAACUACAUAU | 8.09 | 59.4 | – | – |
| AUGACUCUAGGAUAUUAGCGGGCCUACAUGAGGAUCACCCAUGUCGUGUCGCGGGUAUGCUGAGAAGGAGAGCACA | 14.2 | 17.9 | – | – |
| AGUUGUAAACAGAACAUGAGGAUCACCCAUGUGCUCUCGUGUAAGGAUAUACAUUCGUAUGGAAAGUAGAAGGUACUAAUUAUG | – | – | 78.4 | 78.7 |
| GCCGGUUCAGUUAGGAUAUUCGACACACCUCUCUAGAAGAAGGAACAUGAGGAUCACCCAUGUGAUUCCUACCG | 46.7 | 56.6 | – | – |
| GCGAAUAAGUGAGGAUAUACAUAAUUUAUAACUGUAGAAGGCACAAACCUCAAGACAUGAGGAUCACCCAUGUGAAAUAUCGCU | 31 | 81.8 | – | – |
| ACAUGCAUAGCGAUAUGAUCGAGAGAUCAUGUCGCUAAAGUUAGAAGGACAUGAGGAUCACCCAUGUAGGAUAUGGGAGCAUGA | – | – | 43.1 | 9.96 |
| ACAAAUCAUGUAGGAUAUCGAUUGCGUCGCGAUCGAGAAGGACAAGAGGGUCACCCUUGUACAUGAGGAUCACCCAUGUCAUGA | 193 | 120 | – | – |
| GAAUAGGCAGGAUAUACAUGAGGAUCACCCAUGUGCCGGCGAAAGGUACGUUCGAAAGGUAGAAGGGCCUAAAC | 78.6 | 288 | – | – |
| GCUAUCGUUGUAGGAUAUGCUUGCCAAAGGCGAGCAGAAGGACAUGAGGAUCACCCAUGUCAGUGGUUGAAGAGAAGAGAUGGC | 27 | 61.5 | – | – |
| GAUAGGACAGAGAAGGACAUAGCUAGAGAUACUAGCAUAAGAACUUUCACAUGAGGAUCACCCAUGUAGGAUAUCUGUCCUAUC | 4.96 | 5.53 | – | – |

— the EternaBench riboswitch data
